Here are results for 20 compounds from ChEMBL document CHEMBL3259704, “Second generation steroidal 4-aminoquinolines are potent, dual-target inhibitors of the botulinum neurotoxin serotype A metalloprotease and P. falciparum malaria” (J Med Chem, 2014).

Each structure is given as a SMILES string.

Series [1] concerns the target Botulinum neurotoxin type A (Clostridium botulinum) (UniProt P0DPI0). The experiment in a line: Inhibition of Clostridium botulinum recombinant BoNT/A light chain using N-terminal acetylated, C-terminal aminated SNAP-25 (187-203) as substrate at 20 uM by reverse-phase HPLC analysis. In outline:
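Recombinant BoNT/A LC with SNAP-25 187–203 peptide substrate in 40 mM HEPES–0.05% Tween, pH 7.3, with 0.5 mg/mL BSA and 50 μM excess Zn, at 37 °C. Quenched with TFA; reverse-phase HPLC product/substrate peak areas give percent inhibition, run in duplicate.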

Series [2] concerns Plasmodium falciparum. The experiment in a line: Antimalarial activity against CQ, MFQ-susceptible Plasmodium falciparum D6 clone Sierra 1/UNC isolate assessed as inhibition of parasite proliferation by MSF assay. The class given is functional, organism-based. The gist of the method:
(§1)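 SYBR Green I fluorescence (MSF) microtiter drug-sensitivity assay: malarial DNA content is the measure of in vitro parasite proliferation. Resistance index is the IC90 ratio of the resistant strain to D6.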

Series [3] is described as follows: Selectivity index, ratio of IC50 for human HepG2 cells to IC50 for CQ-resistant, MFQ-susceptible Plasmodium falciparum W2 clone Indochina 1 isolate. The class given is toxicity, cell-based. Particulars: read-out: Ratio IC50.
Series [4] concerns Plasmodium falciparum. The experiment in a line: Antimalarial activity against CQ-resistant, MFQ-susceptible Plasmodium falciparum W2 clone Indochina 1 isolate assessed as inhibition of parasite proliferation by MSF assay. The class given is functional, organism-based. The gist of the method: as §1
Series [5] can be described thus: Selectivity index, ratio of IC50 for human HepG2 cells to IC50 for CQ, MFQ-resistant Plasmodium falciparum TM91C235 clone Southeast asian isolate. It counts as toxicity, cell-based. Particulars: read-out: Ratio IC50.
The test system of series [6] is Plasmodium falciparum. The experiment in a line: Antimalarial activity against CQ, MFQ-resistant Plasmodium falciparum TM91C235 clone Southeast asian isolate assessed as inhibition of parasite proliferation by MSF assay. The class given is functional, organism-based. The gist of the method:
as §1

Series [7] has as its system HepG2. The experiment in a line: Cytotoxicity against human HepG2 cells assessed as cell viability after 48 hrs by MTT assay. The note with it: HepG2, 48 h. The class given is cell-based.
The nature of series [8]: Selectivity index, ratio of IC50 for human HepG2 cells to IC50 for CQ, MFQ-susceptible Plasmodium falciparum D6 clone Sierra 1/UNC isolate. It counts as toxicity, cell-based. The note with it: read-out: Ratio IC50.
Series [9] concerns Plasmodium falciparum. Description: Resistance index, ratio of IC90 for CQ-resistant, MFQ-susceptible Plasmodium falciparum W2 clone Indochina 1 isolate to IC90 for CQ, MFQ-susceptible Plasmodium falciparum D6 clone Sierra 1/UNC isolate. The class given is functional. The gist of the method: as §1
In series [10] the target is Botulinum neurotoxin type A (Clostridium botulinum, UniProt P0DPI0). Description: Inhibition of Clostridium botulinum recombinant BoNT/A light chain using N-terminal acetylated, C-terminal aminated SNAP-25 (187-203) as substrate by reverse-phase HPLC analysis. The gist of the method: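 Same HPLC LC cleavage assay (pH 7.3 HEPES/Tween, BSA, excess Zn, 37 °C). […] Ki comes from velocity versus substrate at several inhibitor levels, globally fit to a competitive model.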

In series [11] the test system is Plasmodium falciparum. The experiment in a line: Resistance index, ratio of IC90 for CQ, MFQ-resistant Plasmodium falciparum TM91C235 clone Southeast asian isolate to IC90 for CQ, MFQ-susceptible Plasmodium falciparum D6 clone Sierra 1/UNC isolate. It counts as functional. The gist of the method:
as §1

Sequence of Botulinum neurotoxin type A (Clostridium botulinum) (P0DPI0 2-448 limits assumed): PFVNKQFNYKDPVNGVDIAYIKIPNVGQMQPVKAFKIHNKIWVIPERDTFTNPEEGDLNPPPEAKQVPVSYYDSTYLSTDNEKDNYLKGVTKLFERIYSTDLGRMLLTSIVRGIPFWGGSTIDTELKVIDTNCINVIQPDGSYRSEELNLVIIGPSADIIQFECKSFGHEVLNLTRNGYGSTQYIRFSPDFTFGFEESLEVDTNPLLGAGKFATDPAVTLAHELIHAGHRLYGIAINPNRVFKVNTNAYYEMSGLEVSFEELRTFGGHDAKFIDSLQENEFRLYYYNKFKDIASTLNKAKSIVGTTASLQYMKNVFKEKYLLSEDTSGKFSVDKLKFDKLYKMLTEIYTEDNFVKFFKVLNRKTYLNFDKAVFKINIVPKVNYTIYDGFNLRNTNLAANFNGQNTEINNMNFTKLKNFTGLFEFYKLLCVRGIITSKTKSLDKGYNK
Sequence of Botulinum neurotoxin type A (P0DPI0 2-448 limits assumed): as above

As for `CC(=O)O[C@H]1C[C@H]2[C@@H]([C@H](OC(C)=O)C[C@@H]3C[C@H](O)CC[C@@]32C)[C@@H]2CC[C@H]([C@H](C)CCCNCCCCCCNc3ccnc4cc(Cl)ccc34)[C@@]12C`, the inhibition in series [1] amounted to 62.9%. The IC50 in series [2] stood at 36.6 nM; in [4], 33.9 nM; in series [6], 40.6 nM; in series [7], 2040 nM. Besides, the results for the selectivity ratio in series [3], in [5] and in series [8] were 60, 50 and 56, respectively.
For the compound `CC(=O)N[C@@H]1CC[C@@]2(C)[C@@H](C1)C[C@@H](OC(C)=O)[C@@H]1[C@@H]2C[C@H](OC(C)=O)[C@]2(C)[C@@H]([C@H](C)CCCNCCCNc3ccnc4cc(Cl)ccc34)CC[C@@H]12`, the Ratio in [9] was 0.98; in series [11], 1.09. In series [1], the inhibition is 77.3%. Moreover, the IC50 in [10] worked out at 4920 nM; in series [2], 12.8 nM; in [4], 26.4 nM; in [6], 28.1 nM; in [7], 1450 nM. Further, the figures for the IC90 in series [2], in [4] and in [6] were 36.5 nM, 35.8 nM and 39.9 nM, respectively. For the same compound, the selectivity ratio in [3] came out at 55; in series [5], 51; in series [8] it was 114.
On to `CC(=O)O[C@@H]1CC[C@@]2(C)[C@@H](C1)C[C@@H](OC(C)=O)[C@@H]1[C@@H]2C[C@H](OC(C)=O)[C@]2(C)[C@@H]([C@H](C)CCCNCCCCNc3ccnc4cc(Cl)ccc34)CC[C@@H]12`, for which the inhibition in series [1] turned out to be 69%. Further, the IC50 in series [2] was determined as 46.5 nM; in [4] it was 23.9 nM; in series [6], 54.5 nM; in series [7], 2560 nM. Besides, the selectivity ratio stood at 107 in series [3], 47 in series [5] and 55 in [8].
For `CC(=O)O[C@H]1C[C@H]2[C@@H]([C@H](OC(C)=O)C[C@@H]3C[C@H](NC(=O)OC(C)(C)C)CC[C@@]32C)[C@@H]2CC[C@H]([C@H](C)CCCN(C)CCCNc3ccnc4cc(Cl)ccc34)[C@@]12C`, the inhibition in [1] was 59.6%. Moreover, the IC50 in [10] turned out to be 6620 nM.
On to `CC(=O)O[C@H]1C[C@H]2[C@@H]([C@H](OC(C)=O)C[C@@H]3CC(=O)CC[C@@]32C)[C@@H]2CC[C@H]([C@H](C)CCCNCCCCCCNc3ccnc4cc(Cl)ccc34)[C@@]12C`, for which the inhibition in [1] came out at 77.2%. The IC50 is 47.5 nM in series [2], 42.1 nM in series [4], 51.6 nM in series [6] and 1280 nM in [7]. For the same compound, the selectivity ratio in series [3] was 30; in series [5] it was 25; in [8], 27.
For the compound `N=C(N)c1ccc(Oc2ccc(-c3cc4ccc(C(=N)N)cc4[nH]3)cc2)cc1`, the IC50 in [10] was found to be 2620 nM.
For `CC(=O)O[C@@H]1CC[C@@]2(C)[C@@H](C1)C[C@@H](OC(C)=O)[C@@H]1[C@@H]2C[C@H](OC(C)=O)[C@]2(C)[C@@H]([C@H](C)CCCNCCNc3ccnc4cc(Cl)ccc34)CC[C@@H]12`, in [1], the inhibition worked out at 74%. Moreover, the IC50 in [10] worked out at 3800 nM. Besides, the Ki in series [10] was 6990 nM. In addition, the IC90 in series [2] amounted to 34.2 nM; in [4] it was 32.5 nM; in series [6], 77.9 nM.
On to `CC(=O)O[C@H]1C[C@H]2[C@@H]([C@H](OC(C)=O)C[C@@H]3CC(=O)CC[C@@]32C)[C@@H]2CC[C@H]([C@H](C)CCCNCCCCNc3ccnc4cc(Cl)ccc34)[C@@]12C`, for which the inhibition in [1] turned out to be 81.5%. Besides, the selectivity ratio came to 7 in [3], 6 in [5] and 6 in [8]. For the same compound, the values for the IC50 in series [4], in series [6] and in series [7] were 175 nM, 214 nM and 1230 nM, respectively.
For `CC(=O)O[C@@H]1CC[C@@]2(C)[C@@H](C1)C[C@@H](OC(C)=O)[C@@H]1[C@@H]2C[C@H](OC(C)=O)[C@]2(C)[C@@H]([C@H](C)CCCNCCCCCCNc3ccnc4cc(Cl)ccc34)CC[C@@H]12`, in series [1], the inhibition turned out to be 83.3%. Also, the 50% inhibitory concentration (IC50) in series [2] amounted to 91 nM; in series [4], 56.4 nM; in series [6], 104 nM; in [7], 2640 nM. Also, the selectivity ratio came to 47 in series [3], 25 in series [5] and 29 in series [8].
As for `CC(=O)O[C@H]1C[C@H]2[C@@H]([C@H](OC(C)=O)C[C@@H]3C[C@H](NC(=O)OC(C)(C)C)CC[C@@]32C)[C@@H]2CC[C@H]([C@H](C)CCCNCCCNc3ccnc4cc(Cl)ccc34)[C@@]12C`, in series [1], the inhibition amounted to 74.9%. Moreover, the IC50 in [10] is 3240 nM.
In the case of `CC(=O)O[C@H]1C[C@H]2[C@@H]([C@H](OC(C)=O)C[C@@H]3C[C@H](NC(=O)OC(C)(C)C)CC[C@@]32C)[C@@H]2CC[C@H]([C@H](C)CCCN(CCCNc3ccnc4cc(Cl)ccc34)CCC[C@@H](C)[C@H]3CC[C@H]4[C@@H]5[C@H](OC(C)=O)C[C@@H]6C[C@H](NC(=O)OC(C)(C)C)CC[C@]6(C)[C@H]5C[C@H](OC(C)=O)[C@]34C)[C@@]12C`, in [1], the inhibition stood at 6.42%. Also, the selectivity ratio in series [3], in [5] and in [8] was 96 in each case. In addition, the values for the IC50 in [6] and in [7] were 369 nM and 35400 nM, respectively.
As to `CC(=O)O[C@H]1C[C@H]2[C@@H]([C@H](OC(C)=O)C[C@@H]3C[C@@H](NCCCCNc4ccnc5cc(Cl)ccc45)CC[C@@]32C)[C@@H]2CC[C@H]([C@H](C)CCCNCCCCNc3ccnc4cc(Cl)ccc34)[C@@]12C`, the inhibition in series [1] is 96.7%. Moreover, the Ki in [10] was determined as 300 nM.
Consider `Clc1ccc2c(NCCNC34CC5CC(CC(C5)C3)C4)ccnc2c1`, for which the half-maximal inhibitory concentration (IC50) in series [10] was determined as 11800 nM.
On to `CC(=O)O[C@H]1C[C@H]2[C@@H]([C@H](OC(C)=O)C[C@@H]3C[C@H](NCCCCCCNc4ccnc5cc(Cl)ccc45)CC[C@@]32C)[C@@H]2CC[C@H]([C@H](C)CCCNCCCCCCNc3ccnc4cc(Cl)ccc34)[C@@]12C`, for which the inhibition in series [1] was 95.5%. In addition, the inhibitory constant (Ki) in [10] came out at 285 nM.
The matching figures for `CC(=O)O[C@H]1C[C@H]2[C@@H]([C@H](OC(C)=O)C[C@@H]3C[C@@H](NCCCCCCNc4ccnc5cc(Cl)ccc45)CC[C@@]32C)[C@@H]2CC[C@H]([C@H](C)CCCNCCCCCCNc3ccnc4cc(Cl)ccc34)[C@@]12C`: 89.6% and 389 nM.
Take `CC(=O)O[C@H]1C[C@H]2[C@@H]([C@H](OC(C)=O)C[C@@H]3C[C@@H](NCCCCCCNc4ccnc5cc(Cl)ccc45)CC[C@@]32C)[C@@H]2CC[C@H]([C@H](C)CCCNCCCCNc3ccnc4cc(Cl)ccc34)[C@@]12C`: in [1], the inhibition was found to be 95.4%. In addition, the Ki in series [10] worked out at 103 nM.
Regarding `CC(=O)O[C@H]1C[C@H]2[C@@H]([C@H](OC(C)=O)C[C@@H]3C[C@H](O)CC[C@@]32C)[C@@H]2CC[C@H]([C@H](C)CCCNCCCCNc3ccnc4cc(Cl)ccc34)[C@@]12C`, in series [1], the inhibition came out at 80.8%. For the same compound, the IC50 in [2] was determined as 52.1 nM; in [4], 33.8 nM; in [6], 56.3 nM; in series [7], 1580 nM. For the same compound, the results for the selectivity ratio in series [3], in series [5] and in series [8] were 47, 28 and 30, respectively.
In the case of `C[C@@H]1CC[C@H]2[C@@H](C)C(=O)O[C@@H]3O[C@@]4(C)CC[C@@H]1[C@]32OO4` [ARTEMISININ], the values for the Ratio in series [9] and in series [11] were 0.9 and 1.36, respectively. Besides, the IC50 amounted to 9 nM in [2], 6.7 nM in [4] and 13.4 nM in [6]. Further, the values for the IC90 in [2], in series [4] and in [6] were 12.8 nM, 11.5 nM and 17.4 nM, respectively.
Consider `CCN(CC)CCCC(C)Nc1ccnc2cc(Cl)ccc12` (stereo unspecified) [CHLOROQUINE], for which, in [1], the inhibition worked out at 6.51%. In addition, the IC90 in series [2] came to 16.1 nM; in [4], 698 nM; in [6], 373 nM.
`CC(=O)O[C@H]1C[C@H]2[C@@H]([C@H](OC(C)=O)C[C@@H]3C[C@H](NCCCCCCNc4ccnc5cc(Cl)ccc45)CC[C@@]32C)[C@@H]2CC[C@H]([C@H](C)CCCNCCCCNc3ccnc4cc(Cl)ccc34)[C@@]12C`: the inhibition in [1] came out at 93.7%. Besides, in series [10], the Ki amounted to 300 nM.

What is called inhibition is how much of the control response was suppressed. In general, IC50 refers to the concentration needed to halve the response being measured. The term IC90 denotes the concentration needed for an effect of 90%. By Ki is commonly meant a dissociation constant, usually derived from enzyme kinetics or from competition with a known ligand.
